Compound activity from PubChem BioAssay.
LMPTP inh – blocks human LMPTP phosphatase; AID 651560; inhibition, % at 20 µM; recombinant LMPTP-A, OMFP fluorogenic substrate, fluorescence intensity; 0.22% of 360,000 active; P24666;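 active = compounds that cut the enzyme signal by at least half of the control window in the single-dose screen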
Target sequence (P24666 whole entry, looked up): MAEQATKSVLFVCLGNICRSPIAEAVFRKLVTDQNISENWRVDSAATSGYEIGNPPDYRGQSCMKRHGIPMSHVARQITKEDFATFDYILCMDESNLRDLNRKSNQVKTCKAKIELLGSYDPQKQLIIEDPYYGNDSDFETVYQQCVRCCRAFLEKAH
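Test system: LMPTP-A phosphatase enzyme; input: 0.625 nM LMPTP-A final; reagent: OMFP substrate, 400 µM final; compound dosing: 20 µM single dose, 3% DMSO; incubation: 50 min dark incubation at room temperature; measured by: endpoint fluorescence intensity from OMFP dephosphorylation; measure: % inhibition relative to no-enzyme and uninhibited control wells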
STEP block – STEP (human) phosphatase inhibition. P54829. recombinant STEP, OMFP fluorogenic substrate, fluorescence. inhibition, % at 20 µM. 0.25% of 360,000 active. AID 588621;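 active = inhibition at 20 µM, scaled per plate between control wells, above about 37%, limit read from the data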
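Also added – OMFP at 25 µM · Test system – STEP tyrosine phosphatase · Technique – FITC-channel fluorescence of OMFP product · Schedule – 20 min at room temperature, dark · Evaluation – control-normalized % inhibition with plate pattern correction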
Scp-1 inhibitor – Scp-1 (human) phosphatase inhibition. Recombinant Scp1, phosphopeptide, malachite green phosphate absorbance. Q9GZU7. inhibition, % at 20 µM. 0.88% of 340,000 active;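 active = inhibition above about 50% at 20 µM, limit read from the data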
Target sequence (Q9GZU7 76-261 limits assumed): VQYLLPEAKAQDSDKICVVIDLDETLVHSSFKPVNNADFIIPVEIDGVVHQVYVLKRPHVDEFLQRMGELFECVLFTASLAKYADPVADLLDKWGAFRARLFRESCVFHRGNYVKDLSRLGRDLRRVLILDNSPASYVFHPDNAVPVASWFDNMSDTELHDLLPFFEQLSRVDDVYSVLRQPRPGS
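Test system: SCP-1 phosphatase catalytic domain, residues 76-261 | Compound dosing: One concentration, 20 µM, with 1.0% DMSO | Schedule: 45 min room-temperature reaction, 5 min colour, 30 min stabiliser | Detection: Absorbance at 630 nm | Read-out basis: % inhibition of SCP-1 phosphate liberation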
PP1 inh – blocks human PP1-alpha phosphatase, a PP5 counter-screen; purified PP1alpha, OMFP fluorescence; inhibition, % at 6.7 µM; 0.9% of 320,000 active; AID 2235;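 active = inhibition above the mean inhibition of all tested compounds plus 3 SD, computed separately for each screening campaign, cut at about 15% in these data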
Target sequence (P62136 whole entry, looked up): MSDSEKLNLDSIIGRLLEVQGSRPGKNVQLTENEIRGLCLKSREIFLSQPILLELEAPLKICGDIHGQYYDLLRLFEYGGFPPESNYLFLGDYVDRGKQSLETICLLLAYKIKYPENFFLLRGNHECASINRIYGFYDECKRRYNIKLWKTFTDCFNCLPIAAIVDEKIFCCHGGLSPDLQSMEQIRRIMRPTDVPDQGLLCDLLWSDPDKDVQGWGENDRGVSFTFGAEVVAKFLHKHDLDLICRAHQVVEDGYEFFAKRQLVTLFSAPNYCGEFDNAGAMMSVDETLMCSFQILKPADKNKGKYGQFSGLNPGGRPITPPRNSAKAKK
PP5 primary – PP5 (human) phosphatase inhibition | P53041 | purified PP5c, OMFP substrate fluorescence | inhibition, % at 6.7 µM | 0.18% of 320,000 active;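 active = inhibition above the campaign's mean inhibition across all tested compounds plus 3 SD, cut at about 9.5% in these data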
Scp1 confirm – Scp-1 (human) inhibition, single-dose confirmed; shares compounds with Scp-1 inhibitor; recombinant SCP-1 catalytic domain, phosphate release, malachite green absorbance; inhibition, % at 20 µM; 61% of 2,500 active; AID 540281
Scp-1 MG ctr – interferes with malachite green readout, flagging false Scp-1 hits | shares compounds with Scp-1 inhibitor | Colorimetric interference counterscreen, malachite green absorbance 630 nm | apparent inhibition (interference), % at 20 µM | 2,500 tested, under 10 active | AID 540313;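 also: compounds added after enzyme reaction finished so only phosphate colour detection is probed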
Scp-1 Tm shift – validation of human Scp-1 inhibitors by thermal shift binding; 25% of 1,500 active; Recombinant SCP1, Sypro Orange thermal shift Tm; shares compounds with Scp-1 inhibitor; thermal shift relative to vanadate control, % at 40 µM; AID 540329;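 active = substances whose mean melting-temperature shift, as a percentage of the reference inhibitor's shift, reaches about 5.3%, limit read from the data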
STEP inh conf – STEP (human) phosphatase inhibition, single concentration confirmation | inhibition, % at 20 µM | shares compounds with STEP block | 32% of 520 active | recombinant STEP, OMFP fluorogenic substrate, fluorescence | AID 623866; call rule not given here
Large screens that a line does not name were inactive (follow-up assays come after a bar, where shown). A selection: hits, their analogues and other compounds. The true share with any hit is near 1.9%.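 The calls were made as follows, unless noted: active = inhibition of at least 30% at 20 µM; inactive = the rest.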

CC1CCN(c2ccc(NC(=S)NC(=O)c3ccco3)cc2)CC1	none
C=C(C)C(=O)Nc1ccc(NC(C)C)cc1	none
C[n+]1cn(/N=C/c2ccccc2)c2ccccc21	Scp-1 inhibitor 113 | Scp1 confirm inactive | Scp-1 MG ctr inactive
CCc1ccccc1NC(=O)COc1ccc2c(=O)c(Oc3cc(C)ccc3C)coc2c1	none
CCN(c1ccccc1)S(=O)(=O)c1cc(C(=O)OC(C)C(=O)Nc2ccc3c(c2)OCCO3)ccc1C (stereo not drawn)	STEP block 41.2, Scp-1 inhibitor 81.3 | Scp1 confirm 63.2 | Scp-1 MG ctr inactive | Scp-1 Tm shift 7.5 | STEP inh conf 59.2
O=C(COc1ccc(Cl)cc1)NNC(=O)c1ccc(=O)[nH]c1	Scp-1 inhibitor 58.7 (no result: PP1 inh, PP5 primary) | Scp1 confirm inactive | Scp-1 MG ctr inactive
Cc1c(NC(=O)CC(=O)Nc2c(C)n(C)n(-c3ccccc3)c2=O)c(=O)n(-c2ccccc2)n1C	none
CC(C)C(=O)Nc1cccc(C(=O)OCC(=O)c2ccc(Cl)cc2Cl)c1	none
O=C(/C=C/c1ccc(Cl)c([N+](=O)[O-])c1)Nc1ccc(NC(=O)c2ccco2)cc1	none (no result: PP1 inh, PP5 primary)
Cc1cc(NCCN2CCOCC2)n2nc(C)c(-c3ccc(Cl)cc3)c2n1	none
Cc1ccc(N(CC(=O)N/N=C/c2cccs2)S(C)(=O)=O)cc1	STEP block 121.4 | STEP inh conf inactive
C=CCn1c(SCC(=O)NCCCC)nc2scc(-c3ccco3)c2c1=O	Scp-1 inhibitor 73.1 | Scp1 confirm 68.8 | Scp-1 MG ctr inactive | Scp-1 Tm shift inactive
O=c1c2ccccc2nc2sc(Nc3cccc(Cl)c3)nn12	LMPTP inh 71.9, STEP block 70.1 | STEP inh conf inactive
O=c1cc(-c2ccc(O)cc2)oc2c(C3OCC(O)C(O)C3O)c(O)c(C3OC(CO)C(O)C(O)C3O)c(O)c12 (stereo not drawn)	none
O=C(COc1ccc2oc(-c3ccccc3)cc(=O)c2c1)NCc1ccco1	Scp-1 inhibitor 81.7 | Scp1 confirm 58.8 | Scp-1 MG ctr inactive | Scp-1 Tm shift inactive
CCCc1c(C(=O)N/N=C/c2cccs2)nnn1-c1nonc1N	none
CN(C)S(=O)(=O)Oc1ccsc1C(=O)Nc1ccc(Cl)c(Cl)c1	none
O=C(CSc1ccccn1)Nc1ccc2c(c1)C(=O)c1ccccc1C2=O	STEP block 40.7, Scp-1 inhibitor 107.5 | Scp1 confirm 68.8 | Scp-1 MG ctr inactive | Scp-1 Tm shift 7.8
COc1ccc(-c2cc(=O)oc3cc(OCC(=O)N4C[C@H]5C[C@@H](C4)c4cccc(=O)n4C5)ccc23)cc1	none
Cc1cccc(Oc2cc(NC(=O)c3ccccc3)cc([N+](=O)[O-])c2)c1	none
Cc1ccccc1-c1nnn(CC(=O)NCc2ccc3c(c2)OCO3)n1	none
Cn1c(N)c(C(=O)COC(=O)c2cc(-c3ccco3)nc3ccccc23)c(=O)n(C)c1=O	LMPTP inh 62, Scp-1 inhibitor 73 (no result: PP1 inh, PP5 primary) | Scp1 confirm 67 | Scp-1 MG ctr inactive | Scp-1 Tm shift 15
O=C(CSc1ccc(-c2ccco2)nn1)NCc1ccccc1Cl	none
O=C(NNC(=O)c1ccc(NC(=O)c2ccccc2)cc1)c1ccccc1	Scp-1 inhibitor 61.6 | Scp1 confirm inactive | Scp-1 MG ctr inactive
C[n+]1cnc(-c2ccccc2)cc1-c1ccccc1	Scp-1 inhibitor 101 | Scp1 confirm 86 | Scp-1 MG ctr inactive | Scp-1 Tm shift inactive
CCOC(=O)C(=N/O)/C(C)=N/NC(=O)C(=O)Nc1cc(Cl)ccc1Cl	STEP block 50.7 | STEP inh conf inactive
COc1ccc(COc2ccsc2C(=O)Nc2ccc(Cl)c(Cl)c2)cc1	STEP block 54.6 | STEP inh conf inactive
NS(=O)(=O)c1ccc(NC(=S)NC2CCCCC2)cc1	STEP block 59.7 | STEP inh conf inactive
COc1cccc(NC(=O)c2ccccc2Oc2ccccc2)c1	none
COC(=O)c1ccc(-n2c(C)cc(C(=O)COC(=O)CC3Sc4ccccc4NC3=O)c2C)cc1 (stereo not drawn)	none
Cc1ccc(NC(=O)CC2C(=O)NCCN2C(=O)c2ccc(F)cc2)cc1 (stereo not drawn)	none | Scp1 confirm inactive | Scp-1 MG ctr inactive
CCCCCn1c(N)c(-c2nc3ccccc3o2)c2c([N+](=O)[O-])nn(C)c(=O)c21	LMPTP inh 83.4, STEP block 96.8, Scp-1 inhibitor 98.7 | Scp1 confirm 72.7 | Scp-1 MG ctr inactive | Scp-1 Tm shift 5.4 | STEP inh conf 40.4
CCCCN(C)CCNC(=O)c1cc2c(=O)[nH]c3ccccc3c2n1C	none
CN(c1ccccc1)S(=O)(=O)c1cc(C(=O)OCC(=O)c2c(N)n(C)c(=O)n(C)c2=O)ccc1Cl	none (no result: PP1 inh, PP5 primary)
Cn1c2ccccc2c(=O)c2c(=O)n(-c3ccc(F)cc3)c(-c3cccs3)nc21	STEP block 43.7, Scp-1 inhibitor 101.3 | Scp1 confirm 53.8 | Scp-1 MG ctr inactive | Scp-1 Tm shift inactive | STEP inh conf inactive
O=C(Oc1ccc(/C=N/NC(=O)c2ccccn2)cc1)c1ccc(Br)cc1	LMPTP inh 55.0, STEP block 54.8 | STEP inh conf inactive
COc1ccc2[nH]cc(CCNC(=O)c3ccccc3Cl)c2c1	STEP block 46.3 | STEP inh conf inactive
N#C/C(=C/c1cccn1-c1cccc(C(=O)O)c1)c1ccc(Cl)cc1	none
COc1ccc(OCC(=O)Nc2ccc3oc(-c4ccncc4)nc3c2)cc1	STEP block 48.6 | STEP inh conf inactive
NC(=O)C1CCN(C(=O)CCc2nc3sc4c(c3c(=O)[nH]2)CCCC4)CC1	Scp-1 inhibitor 58 | Scp1 confirm 62 | Scp-1 MG ctr inactive | Scp-1 Tm shift inactive
Cc1cc(-c2nnc3sc(-c4ccc(Cl)cc4Cl)nn23)n[nH]1	STEP block 86.0 | STEP inh conf inactive
O=[N+]([O-])c1cc(Cl)ccc1N1CCN(c2ccccc2O)CC1	none
N#C/C(=C/c1ccccc1)c1nn(CCO)c(N)c1C#N	none
CCc1ccc(C(=O)CN(C#N)c2nc(C)cc(C)n2)cc1	none
COc1ccc(NC(=S)N(CCCN2CCOCC2)C(C)c2cc3ccccc3o2)cc1 (stereo not drawn)	Scp-1 inhibitor 63.9 | Scp1 confirm inactive | Scp-1 MG ctr inactive
Cc1cc2nc(C3CCN(Cc4nnnn4Cc4ccccc4)CC3)[nH]c2cc1C	none
Cc1c(OCC(=O)N[C@@H](Cc2ccccc2)C(=O)O)ccc2c3c(c(=O)oc12)CCC3	none
COc1ccc(CN2CCN(c3ccccc3OC)CC2)cc1OC	STEP block 91.1 | STEP inh conf inactive
S=C(NCCCN1CCOCC1)Nc1ccc(-c2nc3ccccc3[nH]2)cc1	STEP block 64.7 | STEP inh conf 40.0
Cc1ccc(-c2nc3c(c(=O)c4ccccc4n3C)c(=O)n2-c2ccc(F)cc2)cc1	none
CCOP(=O)(OCC)/C(=N/OC(=O)c1ccccc1C)C(N)=O	none
